Screens: PubChem, several laboratories
APJ antagonist – antagonists of human apelin receptor APJ, primary screen, CHO-K1 cells, beta-arrestin complementation, luminescence; 330,000 compounds, 0.32% hits; inhibition, % at 20 µM; AID 2521, 2010;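 active means inhibition above about 40% at 20 µM, limit read from the data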;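 further: cells challenged with 10 nM apelin-13 agonist together with compound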
Target sequence (P35414 whole entry, looked up): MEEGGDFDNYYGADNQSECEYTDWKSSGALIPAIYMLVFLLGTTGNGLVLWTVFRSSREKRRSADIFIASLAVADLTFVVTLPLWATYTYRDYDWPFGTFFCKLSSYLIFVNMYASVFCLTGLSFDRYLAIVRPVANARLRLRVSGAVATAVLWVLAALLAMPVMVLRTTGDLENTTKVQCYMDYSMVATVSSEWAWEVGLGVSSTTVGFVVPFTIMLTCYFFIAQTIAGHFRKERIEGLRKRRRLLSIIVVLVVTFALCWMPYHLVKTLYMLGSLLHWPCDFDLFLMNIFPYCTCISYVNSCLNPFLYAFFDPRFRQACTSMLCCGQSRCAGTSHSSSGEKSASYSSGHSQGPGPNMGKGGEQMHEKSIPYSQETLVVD
CCR6 antagonist – CCR6 receptor antagonists, primary screen, cell-based, CHO-K1, luminescence, beta-arrestin, uHTS; C-C chemokine receptor type 6 (Homo sapiens), P51684; CHO-K1 CCR6 PathHunter beta-arrestin, CCL20-stimulated; 340,000 compounds, 0.49% hits; inhibition, % at 20 µM; AID 493098, 2011;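 active means compounds whose inhibition of the agonist-driven luminescence signal at 20 µM reaches about 50%, limit read from the data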;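 further: cells stimulated with CCL20 at 14 nM final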
CXCR6 block – CXCR6 receptor inhibitors, primary screen, cell-based, beta-arrestin, luminescence, CHO-K1 PathHunter, 1536-well; C-X-C chemokine receptor type 6 (Homo sapiens), O00574; inhibition, % at 20 µM; 360,000 compounds, 0.36% hits; AID 602244, 2012; in the data active means inhibition above about 34%, passing the limit was not always enough;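 further: antagonist mode with CXCL16 agonist at 10 nM final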
Target sequence (O00574 whole entry, looked up): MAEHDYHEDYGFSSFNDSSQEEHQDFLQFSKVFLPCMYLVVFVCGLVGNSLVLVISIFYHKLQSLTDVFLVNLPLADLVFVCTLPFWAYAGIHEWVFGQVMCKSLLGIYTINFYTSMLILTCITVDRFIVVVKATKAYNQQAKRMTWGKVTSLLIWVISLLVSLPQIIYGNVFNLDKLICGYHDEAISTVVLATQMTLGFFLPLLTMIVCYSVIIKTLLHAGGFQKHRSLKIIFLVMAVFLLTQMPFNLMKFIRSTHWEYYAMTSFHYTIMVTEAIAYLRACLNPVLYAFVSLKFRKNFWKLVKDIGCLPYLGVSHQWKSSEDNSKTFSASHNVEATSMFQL
m5-HT2A agonist – mouse Htr2a agonists via beta-arrestin recruitment, primary screen, cell-based, luminescence. 5-hydroxytryptamine receptor 2A (Mus musculus), P35363. CHO-K1 mHTR2A beta-arrestin complementation; percent of 30 µM serotonin response. activation, % at 7.6 µM. 360,000 compounds, 0.66% hits. AID 624169, 2012;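 active means activation above a run cutoff, the mean activation of all tested compounds plus 3 SD, cut at about 14% in these data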
EBI2 antag – EBI2 receptor antagonists, beta-arrestin recruitment, primary screen, cell-based, luminescence, 7a,25-OHC stimulation, uHTS; G-protein coupled receptor 183 (Homo sapiens), P32249; 7a,25-OHC stimulated; inhibition, % at 5 µM; 360,000 compounds, 0.81% hits; in the data active means inhibition above about 38%;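 further: enzyme fragment complementation signal reports receptor beta-arrestin coupling in cells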
APJ agonist – agonists of human apelin receptor APJ, primary screen, CHO-K1 cells, PathHunter beta-arrestin, luminescence; P35414; activation, % at 20 µM; 0% DMSO wells, 100% apelin; AID 2520, 2010; 330,000 compounds, 0.11% hits;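 active means activation more than six SD over the plate average, tested at 20 µM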
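Assay system – PathHunter CHO-K1 APJ (AGTRL-1) beta-arrestin reporter cells · Compound – one dose, 20 µM compound, 1% DMSO · Timing – compound 90 min 25 °C, reagent 1 h · Measured by – luminescence from split beta-galactosidase complementation, Galacton Star/Emerald II substrate · Measure – beta-arrestin recruitment to APJ as agonist activity, luminescent signal · Benchmarks – DMSO vs Apelin-13 10 nM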
Each line names hits and unclear results; the compound was inactive in the other large screens. A selection: hits, their analogues and other compounds. The true share with any hit is near 2.1%.

N#CC(C#N)=NNc1ccc([N+](=O)[O-])cc1	CCR6 antagonist 56.9, CXCR6 block 42.8
CN1CCN(C(=O)c2cc3ccccc3[nH]2)CC1	none
C=CCN1C(=O)/C(=N/n2cnnc2)c2ccccc21	none
Cc1ccc(/C=N/NC(=O)CNC(=O)COc2ccccc2)cc1	none
CNC(=S)N1N=C(c2ccc(Br)cc2)CC1c1ccc(N(C)C)cc1 (centres undefined)	EBI2 antag 94
CCn1c(SCC(=O)NCC2CCCO2)nnc1-c1c[nH]c2ccccc12 (centres undefined)	none
O=C(N=Nc1c(O)[nH]c2ccc([N+](=O)[O-])cc12)c1cc(-c2ccccc2Cl)nc2ccccc12	CCR6 antagonist 65
O=C(/C=C/c1cccs1)c1ccc(NC(=O)c2cccc(Br)c2)cc1	EBI2 antag 58
CCN(CC)c1ccc(C(=C2C=CC(=[N+](CC)CC)C=C2)c2ccc(N(CC)CC)cc2)cc1	CCR6 antagonist 114, CXCR6 block 108 (no result: APJ antagonist, APJ agonist)
COc1cc(SSc2cc(OC)cc([N+](=O)[O-])c2N)c(N)c([N+](=O)[O-])c1	CCR6 antagonist 54
O=C(COc1ccc(Cl)cc1)N1CCN(c2ccc([N+](=O)[O-])c(N3CCCCC3)c2)CC1	EBI2 antag 78
CCN(CC)c1ccc(C(=C2C=CC(=[N+](CC)CC)C=C2)c2ccccc2)cc1	CCR6 antagonist 117, CXCR6 block 103 (no result: APJ antagonist, APJ agonist)
CC1=NN(C(N)=S)C(=O)C1N=Nc1c(Cl)cc([N+](=O)[O-])cc1Cl (centres undefined)	CCR6 antagonist 57.5, CXCR6 block 39.7
COc1ccccc1-c1cc(C(=O)Nc2cc(C)n(Cc3ccc(Cl)cc3)n2)no1	EBI2 antag 51.7
COc1cccc(N=Nc2c(N)[nH]n3c(=O)c4c(nc23)CCCC4)c1	none
COc1ccc(CCN2C(=O)C=CC2=O)cc1OC	CCR6 antagonist 109, CXCR6 block 93 (no result: APJ antagonist, APJ agonist)
CCCN(CC(=O)Nc1ccccc1C)C(=O)/C=C/c1ccc(OCC)c(OC)c1	none
O=C(c1ccc(F)cc1)N1CCC(N2CCCCCC2)CC1	none
O=C(Cn1c(N2CCN(c3ccccc3)CC2)nc2ccccc21)c1ccccc1	CCR6 antagonist 50
c1ccc(OCc2nnnn2-c2ccccc2)cc1	none
CN(C)c1ccc(/C=C/C=C2/SC(=S)N(c3ccccc3)C2=O)cc1	CXCR6 block 52
C/C(=C\C(=O)c1ccc(Br)cc1)NNC(=O)c1ccccc1	CCR6 antagonist 65
O=C(CSc1ccc(Br)cc1)N1CCOCC1	none
CCC(C)(CC(=O)O)CC(=O)Nc1cc(C(F)(F)F)cc(C(F)(F)F)c1 (centres undefined)	none
Cc1cc(C)n2nc(SC(C)C(=O)Nc3ccccc3F)nc2n1 (centres undefined)	none
CCOc1ccc(NC(=O)CN(C)C(=O)CCNC(=O)c2ccccc2Cl)cc1OCC	none
CCC(=O)NC(c1ccc(C)cc1)c1cc([N+](=O)[O-])c2cccnc2c1O (centres undefined)	CXCR6 block 51.1 (no result: APJ antagonist, APJ agonist)
CC1=NOC(=O)/C1=C\c1ccc(-c2ccc(Cl)cc2Cl)o1	APJ agonist 35
CCOC(=O)Cn1nnnc1CN1CCN(c2ccc(OC)cc2)CC1	none
COC(=O)/C=C/c1ccccc1CN1[C@@H](CC(=O)OC)c2ccccc2S1(=O)=O	none
COc1ccc(CS(=O)(=O)/C(Cl)=C(/Cl)C(=O)Nc2ccc(OC)nc2)cc1	EBI2 antag 72
CCCS(=O)(=O)NC(=O)C1(C)CCCN(C(=O)c2cccc3ccccc23)C1 (centres undefined)	none (no result: APJ antagonist, CCR6 antagonist, APJ agonist)
S=C(NCc1ccccn1)NN=Cc1ccccn1	CCR6 antagonist 61 (no result: APJ antagonist, APJ agonist)
O=C(CNC(=O)c1ccc(Br)o1)NNC(=O)c1cccc(Cl)c1	none
CCCOc1ccc(Cl)cc1/C=C1/C(=O)ON=C1C	none
CC(C)CNC(=O)c1cc([N+](=O)[O-])ccc1N1CCCCC1	none
O=C(c1cccc(Cl)c1)C1CCCN(Cc2ccc(N3CCNC3=O)cc2)C1 (centres undefined)	none
N=C1C=CC(=C(c2ccc(N)cc2)c2ccc(N)cc2)C=C1	CCR6 antagonist 51 (no result: APJ antagonist, APJ agonist)
Cc1cc(N2CCN(C)CC2)ccc1NC(=O)c1c2c(nc3ccccc13)CCN(Cc1ccccc1)C2	APJ agonist 16
Fc1ccc(COc2ccc(Br)cc2CNCc2ccncc2)cc1	none
CC(NC(=O)/C(C#N)=C/c1ccc([N+](=O)[O-])o1)c1ccccc1 (centres undefined)	CXCR6 block 50.0 (no result: CCR6 antagonist)
CCc1ccc(C2C(C#N)=C(N)C(C#N)(C#N)C3=CCC(C(C)(C)C)CC32)cc1 (centres undefined)	CCR6 antagonist 68, CXCR6 block 42
Cc1c(N/N=C(\C#N)C(=O)c2ccc(Cl)cc2)c(=O)n(-c2ccccc2)n1C	CCR6 antagonist 81.3, CXCR6 block 76.8 (no result: APJ antagonist, APJ agonist)
CC(=O)Nc1ccc(NC(=O)c2nc(S(=O)(=O)Cc3cccc(C)c3)ncc2Cl)cc1	CCR6 antagonist 58.1, CXCR6 block 46.6
CCOC(=O)C1CCN(C(=O)C(C)Sc2ccc(Cl)cc2)CC1 (centres undefined)	none
O=C1/C(=C/c2ccc(O)cc2)SC(=S)N1CC1CCCO1 (centres undefined)	APJ antagonist 49
Cc1cccc(S(=O)(=O)NC(=O)C2(C)CCN2C(=O)CC2CCCCC2)c1 (centres undefined)	none (no result: APJ antagonist, CCR6 antagonist, APJ agonist)
CN[C@H]1CCc2cc(OC)c(OC)c(OC)c2-c2ccc(N(C)CC(OC)OC)c(=O)cc21	none
Cc1ccc(C)c(C(=O)CCC(=O)N2CCN(c3cccc(C(F)(F)F)c3)CC2)c1	none
Nc1ccc2c(c1)C(=O)C(=O)c1ccccc1-2	CCR6 antagonist 71
O=c1oc(-c2ccc(Cl)cc2[N+](=O)[O-])nc2ccccc12	none (no result: APJ antagonist, CCR6 antagonist, APJ agonist)
CCN(C(=S)Nc1ccc(OC(F)F)cc1)C1CCCCC1	EBI2 antag 47
O=C1/C(=C\c2ccc(O)cc2)SC(=S)N1c1cccnc1	APJ antagonist 57, CCR6 antagonist 64, CXCR6 block 49
C#CCN(C[C@H]1[C@H](OC(=O)NCc2ccccc2)[C@H](OC(=O)NCc2ccccc2)C[C@H]2C(=O)N(c3ccccc3)C(=O)[C@@H]12)S(=O)(=O)c1ccc(C)cc1	none (no result: APJ antagonist, CCR6 antagonist, APJ agonist)
CC(C)(C)c1cc(C(c2cccnc2)N2CCN(CCO)CC2)cc(C(C)(C)C)c1O (centres undefined)	CCR6 antagonist 62
CCOc1ccc(CCNC(=O)c2cccc(NC3=NC4CS(=O)(=O)CC4S3)c2)cc1OCC (centres undefined)	none
